Shown are actives, neighbours in structure and some others; about 2.7% of the full set was active somewhere.
PAFAH2 inh: inhibitors of human PAFAH2; Q99487; recombinant PAFAH2, FP-rhodamine activity probe, fluorescence polarization; inhibition, % at 3.39 µM; 0.99% of 340,000 active; AID 492956;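 active means inhibition above the mean over all tested compounds plus 3 SD, cut at about 30% in these data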;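 further: inhibitors block probe labeling of enzyme so polarization drops; 0% = enzyme with DMSO and 100% = wells lacking PAFAH2 protein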
PAFAH1B2 FP inh: PAFAH1B2 (human) inhibition. recombinant PAFAH1B2, FP-rhodamine activity probe, fluorescence polarization. inhibition, % at 3.39 µM. 1.2% of 340,000 active. AID 492953;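 active means inhibition above the mean of all tested compounds plus 3 SD, cut at about 24% in these data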;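 further: 0% = enzyme with DMSO and 100% = wells lacking PAFAH1B2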
Target sequence (P68402 whole entry, looked up): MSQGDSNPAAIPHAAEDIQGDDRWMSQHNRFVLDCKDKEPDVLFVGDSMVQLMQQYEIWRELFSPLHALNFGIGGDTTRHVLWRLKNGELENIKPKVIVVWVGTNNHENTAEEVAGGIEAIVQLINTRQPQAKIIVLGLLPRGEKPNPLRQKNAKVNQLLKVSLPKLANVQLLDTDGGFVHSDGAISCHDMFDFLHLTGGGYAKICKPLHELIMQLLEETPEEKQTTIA
pPAFAH FP inh: inhibitors of human plasma PAF acetylhydrolase (pPAFAH). recombinant pPAFAH, FP-rhodamine probe fluorescence polarization. 1.5% of 330,000 active. Q13093. inhibition, % at 3.39 µM;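 active means inhibition above the mean inhibition across the screen plus 3 SD, cut at about 25% in these data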;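 further: inhibitors block binding of the rhodamine activity-based probe so polarization drops; 0% = enzyme with DMSO and 100% = wells lacking pPAFAH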
RBBP9 inhibitor: blocks human serine hydrolase RBBP9 | O75884 | inhibition, % at 7.94 µM | recombinant RBBP9, FP-Rh probe fluorescence polarization | AID 1515 | 0.2% of 220,000 active;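 active means inhibition above the campaign mean of all tested compounds plus 3 SD, cut at about 14% in these data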;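 further: plate controls were DMSO wells with RBBP9 for no effect and wells lacking RBBP9 protein for full effect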
Target sequence (O75884 whole entry, looked up): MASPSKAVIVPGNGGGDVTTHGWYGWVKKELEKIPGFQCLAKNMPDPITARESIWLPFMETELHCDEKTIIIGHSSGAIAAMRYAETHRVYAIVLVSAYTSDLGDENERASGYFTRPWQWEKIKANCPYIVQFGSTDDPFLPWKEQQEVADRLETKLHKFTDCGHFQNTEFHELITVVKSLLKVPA
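Measured by: FP readout at 525/598 nm; material: recombinant human RBBP9; also added: Serine-hydrolase probe FP-Rh, 375 nM pre-mixing; medium: Tris buffer pH 8.0, NaCl, Pluronic; replication: one well per compound; doses: one concentration, 7.94 µM nominal, 0.794% DMSO; timing: preincubation 30 min plus labeling 45 min at 25 °C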
PAFAH1B3 FP inh: inhibitors of human PAFAH1B3; Q15102; recombinant PAFAH1B3, FP-rhodamine probe, fluorescence polarization; inhibition, % at 3.39 µM; 0.28% of 340,000 active;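 active means inhibition above the screen-wide average of all tested compounds plus 3 SD, cut at about 25% in these data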;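 further: 0% = enzyme with DMSO only and 100% = wells lacking PAFAH1B3 protein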
Target sequence (Q15102 whole entry, looked up): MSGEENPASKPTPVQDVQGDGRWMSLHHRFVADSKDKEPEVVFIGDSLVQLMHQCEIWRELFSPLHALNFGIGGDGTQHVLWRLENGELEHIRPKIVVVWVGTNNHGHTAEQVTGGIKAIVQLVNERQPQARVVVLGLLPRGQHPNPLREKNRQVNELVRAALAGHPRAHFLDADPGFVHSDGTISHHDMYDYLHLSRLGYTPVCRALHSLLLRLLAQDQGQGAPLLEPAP
RBBP9 inh conf: human RBBP9 inhibition, confirmation | shares compounds with RBBP9 inhibitor | inhibition, % at 7.94 µM | recombinant RBBP9, FP-Rh probe fluorescence polarization | 36% of 410 active;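 active means inhibition above the hit cutoff derived for the primary screen, cut at about 15% in these data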;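 further: 0% = RBBP9 with DMSO and 100% = wells lacking RBBP9 protein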
An asterisk follows results filed as active; . = no result shown.

SMILES	PAFAH2 inh	PAFAH1B2 FP inh	pPAFAH FP inh	RBBP9 inhibitor	PAFAH1B3 FP inh	RBBP9 inh conf
CC(C)(C)c1ccc(OCC(=O)NNC(=S)NC(=O)c2ccco2)c(Br)c1	-11.1	18.2	4.2	.	2.2	.
Cc1ccc(NCC(=O)N/N=C/c2cccn2C)cc1	-3.2	2.3	2.2	17.4*	8.2	5.4
COc1ccc(-c2cc(-c3c(O)c(OC)c4occc4c3OC)[nH]n2)cc1OC	16.6	4.1	34.4*	14.6*	9.6	53.3*
O=C(O)CC1c2ccccc2CCN1S(=O)(=O)c1ccccc1 (stereo not given)	.	.	-0.2	.	.	.
N#Cc1ccc(-c2ccccc2)nc1SCC(=O)c1cc2ccccc2oc1=O	-22.9	-9.4	6.9	30.3*	-11.1	-57.4
Cc1c([N+](=O)[O-])cc(S(=O)(=O)Nc2ccncc2)cc1[N+](=O)[O-]	9.7	8.4	6.0	1.2	2.9	.
CCOC(=O)C(CCCCCOc1ccc([N+](=O)[O-])cc1)C(=O)OCC	1.8	-3.8	5.7	17.7*	0.5	5.9
Cc1ccc(NC(=O)Cn2c(=O)oc3cc(S(=O)(=O)N4CCC(C)CC4)ccc32)cc1C	-7.3	4.1	0.9	-4.4	-5.0	.
O=C(O)/C=C/C(=O)NC1CCC(CC2CCC(NC(=O)/C=C/C(=O)O)CC2)CC1 (stereo not given)	6.3	6.7	-7.5	20.6*	6.1	9.2
O=C(C[n+]1ccc(C(=O)NCCCO)cc1)c1cccc(Br)c1	-1.7	0.7	1.4	62.6*	4.0	6.2
OC(CNC1Cc2ccccc2C1)COc1ccc(F)cc1 (stereo not given)	-4.9	-0.3	-6.2	15.3*	14.6	7.2
COc1ccccc1OC(C)C(=O)Nc1ccc(S(=O)(=O)N2CCN(C)CC2)cc1 (stereo not given)	-2.8	10.5	-2.4	.	9.9	.
COc1ccc(C2(C)NC(=O)N(CC(=O)Nc3ccc4[nH]c(=O)[nH]c4c3)C2=O)cc1 (stereo not given)	3.2	1.5	7.8	.	8.8	.
O=C(/C=C/c1ccc(S(=O)(=O)N2CCOCC2)cc1)N1CCCCC1	-0.2	4.3	.	.	7.7	.
CCc1ccc(N2C(=O)CC(N(CC3CCCO3)C(=O)/C=C/C(=O)O)C2=O)cc1 (stereo not given)	-1.8	2.1	6.5	-4.0	-0.8	.
C=CCN=c1scc(C)n1/N=C/c1ccc(O)c(O)c1	9.6	6.1	34.2*	23.0*	11.8	24.2*
Cc1cc(C(=O)COC(=O)Cc2ccc(Cl)cc2)c(C)n1C	1.6	7.3	13.2	.	7.9	.
Cc1cc(=O)oc2cc(OCC(=O)Nc3ccccc3C(N)=O)c(Cl)cc12	1.2	4.3	-10.4	.	4.8	.
Cc1cnc(C(=O)OCC(=O)Nc2ccc(C)c(S(=O)(=O)N3CCCCC3)c2)cn1	5.3	-0.1	0.9	-2.3	6.7	.
Cc1ccc(-n2c(C)cc(=O)cc2C)c(C)c1	4.3	2.3	4.8	-7.0	0.4	.
N/C(=N\OC(=O)CCCOc1ccccc1)c1ccncc1	1.9	13.8	-0.9	2.5	0.0	.
O=C(Nc1ccccc1)c1cc2ccccc2o1	0.2	3.4	-2.9	-12.1	2.4	.
CCOC(=O)Cc1nn(C)c(=O)c2ccccc12	0.0	-3.3	1.9	15.9*	-1.0	0.0
Cc1nc2ccccc2c(=O)n1/N=C/c1c(O)ccc2oc3c(c12)CCCC3	4.0	0.7	11.0	19.3*	4.5	4.5
CCOC(=O)C1=C(C)N(c2ccc(C)cc2)C(=O)/C1=C\c1ccc(O)c(OC)c1	7.5	3.6	6.7	14.7*	5.4	29.4*
SMILES	PAFAH2 inh	PAFAH1B2 FP inh	pPAFAH FP inh	RBBP9 inhibitor	PAFAH1B3 FP inh	RBBP9 inh conf
O=C(COc1ccc(S(=O)(=O)N2CCOCC2)cc1)NCCc1ccccc1	3.2	5.3	5.1	.	11.2	.
CC(=O)Nc1ccc2cc3ccc(NC(C)=O)cc3nc2c1	6.2	3.4	-6.0	50.2*	18.0	10.6
CCOC(=O)N1CCN(C(=O)/C(=C/c2cccs2)NC(=O)c2cccs2)CC1	-3.6	-0.1	3.8	4.5	7.5	.
COc1ccc(-c2n[nH]c(=S)n2Cc2ccccc2)cc1	2.3	-1.1	3.1	.	0.8	.
NC(=O)COC(=O)C12CC3CC(CC(O)(C3)C1)C2	8.9	2.9	3.9	50.9*	5.3	1.9
O=C(c1ccccc1)c1ccc(CN2C(=O)c3ccccc3C2=O)o1	2.4	2.5	3.7	-5.3	0.1	.
COc1ccc(OC(C)C(=O)N2CCCc3ccccc32)cc1 (stereo not given)	3.9	-2.5	-3.5	16.9*	6.8	4.9
O=C1CC(/C=C/c2ccccn2)=Nc2ccccc2N1	3.2	2.4	4.7	-12.1	9.2	.
CCn1c(CSc2nnc(-c3ccncc3)n2C)nc2cc(C(=O)O)ccc21	48.9*	36.5*	25.9*	17.3*	36.2*	21.5*
Oc1ccc(/C=N/NC2=NCCCCC2)cc1	-5.6	-3.6	-0.5	16.5*	-0.7	12.0
Oc1cc(-c2ccccc2)c2ccccc2c1	3.1	3.0	16.2	-10.5	6.1	.
CNS(=O)(=O)c1ccc2ccccc2c1	-4.3	1.8	3.9	19.4*	1.9	0.0
Cc1cccc(N2CCN(C(=O)Cn3sc4nc(C)cc(C)c4c3=O)CC2C)c1 (stereo not given)	2.9	-0.2	-2.3	18.7*	8.0	33.6*
Cc1cccc(NC(=S)NC(=O)CC2CC(C)(C)OC2=O)c1 (stereo not given)	7.4	2.2	4.1	-5.9	2.0	.
Cc1nc2ncccn2c1-c1csc(Nc2ccc(N(C)C)cc2)n1	7.5	-0.9	.	24.4*	0.4	21.3*
O=C(Nc1ccccc1)c1cccc(=O)o1	-1.6	2.1	-4.3	17.5*	9.4	4.1
CS(=O)(=O)N(CC(=O)Nc1cccnc1)c1ccc2c(c1)OCO2	-1.5	5.8	2.7	14.5*	-1.7	4.6
Cc1cccc(NS(=O)(=O)c2cc(NC(=O)CC(=O)c3ccc([N+](=O)[O-])cc3)ccc2C)c1	.	.	.	30.3*	.	15.7*
CC(C)C[C@H](N)c1nnc(SCc2ccc(Cl)cc2)o1	-2.9	22.1	0.9	16.0*	-5.4	9.7
Cn1c2ccccc2c(=O)c2c(=O)n(Cc3ccccc3)c(-c3ccc(F)cc3)nc21	3.2	-0.5	-3.7	-1.7	-5.1	.
Cc1nc2nc(N)nc(OCc3ccccc3)c2nc1C	.	.	9.0	.	.	.
Cc1ccc2c(c1)c1cccc3c1n2CCN3CCC(N)=O	4.5	1.0	20.3	17.0*	1.5	13.6
CC(C)(C)OC(=O)N1CCCC(C(=O)CC#N)C1 (stereo not given)	-5.0	3.1	4.4	-5.4	1.9	.
NC(=S)n1[nH]c(-c2ccc([N+](=O)[O-])cc2)c(N=Nc2ccccc2[N+](=O)[O-])c1=O	16.6	9.0	.	-1.0	12.2	.
CSc1nc(C(=O)N2CCCC(C(=O)c3ccc(Cl)cc3)C2)cs1 (stereo not given)	5.3	4.7	-3.2	-7.6	7.6	.
COC(=O)CC(=O)CSc1nc2c(cc1C#N)CCC2	-0.6	-2.0	2.6	23.9*	2.1	9.9
CCCCCn1c(=O)[nH]c2cc(C(=O)NCCN(CC)CC)ccc2c1=O	-9.8	5.8	-3.2	-2.1	2.9	.
Cc1cc(C)nc(/N=C(\NC(=O)C(C)(C)C)Nc2ccc(F)cc2)n1	-3.3	4.8	-7.4	14.8*	7.1	7.4
O=C1C2C3C=CC(C3)C2C(=O)N1c1ccccc1 (stereo not given)	-0.4	2.3	4.4	-6.0	13.1	.
